Assay results taken from ChEMBL document CHEMBL1158990, “New cytotoxic lupane lactones from Kokoona ochracea” (1991).
≈ marks a conversion by molar mass, not a printed value.

Tests used:
Format in all cases: functional
[1] = Cytotoxicity against human KB3 cells after 72 hrs; conditions: KB3, 72 h, read-out: ED50 (the source's name)
How it was run: (§1)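 In vitro growth-inhibition assay with a 72 h compound exposure. ED50 in µg/ml is the concentration that inhibits cell growth by 50%.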

[2] = Cytotoxicity against human KBV1 cells after 72 hrs; conditions: KB-V1, 72 h, read-out: ED50 (the source's name)
[3] = Cytotoxicity against human UISO-COL2 cells after 72 hrs; conditions: UISO-COL2, 72 h, read-out: ED50 (the source's name); how it was run: as §1
[4] = Cytotoxicity against human UISO-LUC1 cells after 72 hrs; conditions: UISO-LUC1, 72 h, read-out: ED50 (the source's name); how it was run: as §1
HT-1080 = test: Cytotoxicity against human HT1080 cells after 72 hrs; conditions: HT-1080, 72 h, read-out: ED50 (the source's name); how it was run: as §1
[5] = Cytotoxicity against human UISO-MEL2 cells after 72 hrs; conditions: UISO-MEL2, 72 h, read-out: ED50 (the source's name); how it was run: as §1
[6] = Cytotoxicity against human UISO-BCA1 cells after 72 hrs; conditions: UISO-BCA1, 72 h, read-out: ED50 (the source's name); how it was run: as §1
P388 = test: Cytotoxicity against mouse P388 cells after 48 hrs; conditions: P388, 48 h, read-out: ED50 (the source's name)
How it was run: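 Cultured murine P-388 leukemia cells were treated with compound for 48 h. The read-out is cell growth inhibition, and ED50 in µg/ml is the concentration producing 50% inhibition.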

Row | Compound | EC50 [1] | EC50 [2] | EC50 [3] | EC50 [4] | EC50 (HT-1080) | EC50 [5] | EC50 [6] | EC50 (P388)
1 | C=C1C(=O)O[C@@H]2C[C@]3(C)CC[C@]4(C)[C@H](CC[C@@H]5[C@@]6(C)CCC(=O)C(C)(C)[C@@H]6CC[C@]54C)[C@H]3[C@H]12 [OCHRACEOLIDE A] | 2.7 mg/L (≈ 5.96 µM) | > 20 mg/L | 6.8 mg/L (≈ 15 µM) | 12 mg/L (≈ 26.5 µM) | 9.6 mg/L (≈ 21.2 µM) | 8.3 mg/L (≈ 18.3 µM) | 10 mg/L (≈ 22.1 µM) | 0.26 mg/L (≈ 0.574 µM)
2 | CC1(C)C(=O)CC[C@]2(C)[C@H]3CC[C@H]4[C@@H]5[C@H]6[C@@H](C[C@]5(C)CC[C@@]4(C)[C@]3(C)CC[C@@H]12)OC(=O)[C@@]61CO1 | 5.2 mg/L (≈ 11.1 µM) | > 20 mg/L | > 20 mg/L | > 20 mg/L | > 20 mg/L | > 20 mg/L | > 20 mg/L | 7.8 mg/L (≈ 16.6 µM)
3 | C=C1C(=O)O[C@@H]2C[C@]3(C)CC[C@]4(C)[C@@H](CC[C@@H]5[C@@]6(C)CCC(=O)C(C)(C)[C@@H]6C(=O)C[C@]54C)[C@@H]3[C@H]12 [OCHRACEOLIDE C] | 5.5 mg/L (≈ 11.8 µM) | > 20 mg/L | 9.2 mg/L (≈ 19.7 µM) | 12 mg/L (≈ 25.7 µM) | 8.6 mg/L (≈ 18.4 µM) | 8.3 mg/L (≈ 17.8 µM) | 4.5 mg/L (≈ 9.64 µM) | 0.53 mg/L (≈ 1.14 µM)
